Test results taken from ChEMBL document CHEMBL5724801, “EUbOPEN Chemogenomics Library - Multiplex” (2024).
“And” between values parts separate entries of the source, which are not always exact repeats. Equal entries are not always repeated.

Tested on: Fibroblast
Experiment: Multiplex assay against human fibroblast
Assay type: toxicity, cell-based
Summary of the method: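 Live cells were stained at seeding with Hoechst33342, BioTracker Green Microtubule Cytoskeleton Dye, MitoTracker Red and Annexin V Alexa Fluor 680. Following compound addition, they were imaged on a CQ1 microscope at 37°C and 5% CO2 and gated by CellPathfinder machine learning into Hoechst high-intensity objects or normal cells, with normal cells split into healthy, pyknosed or fragmented nuclei and pyknosed cells into mitotic or apoptotic. Tubulin, mitochondrial-mass and membrane-permeability phenotypes are per cents of healthy-nucleus cells.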

[1] = 12 h, 1 µM, compound concentration 1 uM
[2] = 12 h, 10 µM, compound concentration 10 uM
[3] = 24 h, 1 µM, compound concentration 1 uM
[4] = 24 h, 10 µM, compound concentration 10 uM
[5] = 48 h, 1 µM, compound concentration 1 uM
[6] = 48 h, 10 µM, compound concentration 10 uM

CCCOc1ccc2[nH]cc(C3=CCNCC3)c2n1.Cl
Population Apoptotic (%) [1]: 42% and 48% | Population Fragmented Nuclei (%) [1]: 13% and 25% | Population Healthy Nuclei (%) [1]: 71% and 52% | Population Hoechst High Intensity Objects (%) [1]: 2% and 0% | Population Membrane Permeable-Phenotype (%) [1]: 0% and 8% | Population Mitochondria Different-Phenotype (%) [1]: 6% and 2% | Population Mitotic Cells (%) [1]: 57% and 51% | Population Normal (%) [1]: 97% and 99% | Population Pyknosed Nuclei (%) [1]: 15% and 21% | Population Tubulin-Different-Phenotype (%) [1]: 27% and 47% | Total Cell Count [1]: 143 and 137 | Population Apoptotic (%) [2]: 70% and 40% | Population Fragmented Nuclei (%) [2]: 16% and 31% | Population Healthy Nuclei (%) [2]: 70% and 48% | Population Hoechst High Intensity Objects (%) [2]: 4% and 2% | Population Membrane Permeable-Phenotype (%) [2]: 0% and 1% | Population Mitochondria Different-Phenotype (%) [2]: 12% and 10% | Population Mitotic Cells (%) [2]: 29% and 60% | Population Normal (%) [2]: 95% and 97% | Population Pyknosed Nuclei (%) [2]: 13% and 20% | Population Tubulin-Different-Phenotype (%) [2]: 41% and 59% | Total Cell Count [2]: 133 and 125 | Population Apoptotic (%) [3]: 57% and 38% | Population Fragmented Nuclei (%) [3]: 14% and 28% | Population Healthy Nuclei (%) [3]: 76% and 52% | Population Hoechst High Intensity Objects (%) [3]: 2% and 0% | Population Membrane Permeable-Phenotype (%) [3]: 0% and 5% | Population Mitochondria Different-Phenotype (%) [3]: 6% and 5% | Population Mitotic Cells (%) [3]: 42% and 61% | Population Normal (%) [3]: 97% and 100% | Population Pyknosed Nuclei (%) [3]: 9% and 18% | Population Tubulin-Different-Phenotype (%) [3]: 20% and 40% | Total Cell Count [3]: 155 and 140 | Population Apoptotic (%) [4]: 61% and 50% | Population Fragmented Nuclei (%) [4]: 23% and 20% | Population Healthy Nuclei (%) [4]: 64% and 68% | Population Hoechst High Intensity Objects (%) [4]: 1% and 2% | Population Membrane Permeable-Phenotype (%) [4]: 0% and 4% | Population Mitochondria Different-Phenotype (%) [4]: 12% and 8% | Population Mitotic Cells (%) [4]: 38% and 50% | Population Normal (%) [4]: 98% and 97% | Population Pyknosed Nuclei (%) [4]: 11% | Population Tubulin-Different-Phenotype (%) [4]: 36% and 61% | Total Cell Count [4]: 159 and 107 | Population Apoptotic (%) [5]: 69% and 64% | Population Fragmented Nuclei (%) [5]: 17% and 36% | Population Healthy Nuclei (%) [5]: 74% and 53% | Population Hoechst High Intensity Objects (%) [5]: 2% and 4% | Population Membrane Permeable-Phenotype (%) [5]: 0% and 5% | Population Mitochondria Different-Phenotype (%) [5]: 5% and 2% | Population Mitotic Cells (%) [5]: 30% and 35% | Population Normal (%) [5]: 97% and 95% | Population Pyknosed Nuclei (%) [5]: 8% and 9% | Population Tubulin-Different-Phenotype (%) [5]: 23% and 40% | Total Cell Count [5]: 162 and 147 | Population Apoptotic (%) [6]: 73% and 60% | Population Fragmented Nuclei (%) [6]: 21% and 32% | Population Healthy Nuclei (%) [6]: 65% and 62% | Population Hoechst High Intensity Objects (%) [6]: 2% and 5% | Population Membrane Permeable-Phenotype (%) [6]: 0% and 4% | Population Mitochondria Different-Phenotype (%) [6]: 9% and 13% | Population Mitotic Cells (%) [6]: 26% and 40% | Population Normal (%) [6]: 97% and 94% | Population Pyknosed Nuclei (%) [6]: 13% and 4% | Population Tubulin-Different-Phenotype (%) [6]: 45% and 44% | Total Cell Count [6]: 150 and 116

O=C1COc2nccc(-c3ccccc3F)c2CN1Cc1cc(C(F)(F)F)cc(C(F)(F)F)c1
Population Apoptotic (%) [1]: 38% and 29% | Population Fragmented Nuclei (%) [1]: 12% and 17% | Population Healthy Nuclei (%) [1]: 74% and 62% | Population Hoechst High Intensity Objects (%) [1]: 2% and 0% | Population Membrane Permeable-Phenotype (%) [1]: 1% | Population Mitochondria Different-Phenotype (%) [1]: 7% and 5% | Population Mitotic Cells (%) [1]: 61% and 70% | Population Normal (%) [1]: 97% and 99% | Population Pyknosed Nuclei (%) [1]: 13% and 20% | Population Tubulin-Different-Phenotype (%) [1]: 27% and 32% | Total Cell Count [1]: 195 and 135 | Population Apoptotic (%) [2]: 54% and 37% | Population Fragmented Nuclei (%) [2]: 15% and 24% | Population Healthy Nuclei (%) [2]: 69% and 51% | Population Hoechst High Intensity Objects (%) [2]: 5% and 8% | Population Membrane Permeable-Phenotype (%) [2]: 0% and 4% | Population Mitochondria Different-Phenotype (%) [2]: 10% and 12% | Population Mitotic Cells (%) [2]: 45% and 62% | Population Normal (%) [2]: 94% and 91% | Population Pyknosed Nuclei (%) [2]: 14% and 23% | Population Tubulin-Different-Phenotype (%) [2]: 66% and 50% | Total Cell Count [2]: 161 and 132 | Population Apoptotic (%) [3]: 53% and 34% | Population Fragmented Nuclei (%) [3]: 11% and 20% | Population Healthy Nuclei (%) [3]: 74% and 58% | Population Hoechst High Intensity Objects (%) [3]: 3% and 2% | Population Membrane Permeable-Phenotype (%) [3]: 0% and 2% | Population Mitochondria Different-Phenotype (%) [3]: 6% and 3% | Population Mitotic Cells (%) [3]: 46% and 65% | Population Normal (%) [3]: 96% and 97% | Population Pyknosed Nuclei (%) [3]: 14% and 20% | Population Tubulin-Different-Phenotype (%) [3]: 23% and 39% | Total Cell Count [3]: 203 and 142 | Population Apoptotic (%) [4]: 66% and 55% | Population Fragmented Nuclei (%) [4]: 18% and 26% | Population Healthy Nuclei (%) [4]: 71% and 56% | Population Hoechst High Intensity Objects (%) [4]: 3% and 6% | Population Membrane Permeable-Phenotype (%) [4]: 0% and 7% | Population Mitochondria Different-Phenotype (%) [4]: 11% and 5% | Population Mitotic Cells (%) [4]: 33% and 45% | Population Normal (%) [4]: 96% and 93% | Population Pyknosed Nuclei (%) [4]: 9% and 16% | Population Tubulin-Different-Phenotype (%) [4]: 57% and 61% | Total Cell Count [4]: 162 and 129 | Population Apoptotic (%) [5]: 75% and 31% | Population Fragmented Nuclei (%) [5]: 16% and 29% | Population Healthy Nuclei (%) [5]: 75% and 55% | Population Hoechst High Intensity Objects (%) [5]: 5% and 6% | Population Membrane Permeable-Phenotype (%) [5]: 0% and 1% | Population Mitochondria Different-Phenotype (%) [5]: 4% and 1% | Population Mitotic Cells (%) [5]: 25% and 68% | Population Normal (%) [5]: 94% and 93% | Population Pyknosed Nuclei (%) [5]: 8% and 14% | Population Tubulin-Different-Phenotype (%) [5]: 28% and 25% | Total Cell Count [5]: 210 and 143 | Population Apoptotic (%) [6]: 72% and 60% | Population Fragmented Nuclei (%) [6]: 20% and 39% | Population Healthy Nuclei (%) [6]: 72% and 49% | Population Hoechst High Intensity Objects (%) [6]: 2% and 5% | Population Membrane Permeable-Phenotype (%) [6]: 0% and 1% | Population Mitochondria Different-Phenotype (%) [6]: 14% and 8% | Population Mitotic Cells (%) [6]: 27% and 40% | Population Normal (%) [6]: 97% and 94% | Population Pyknosed Nuclei (%) [6]: 6% and 11% | Population Tubulin-Different-Phenotype (%) [6]: 62% and 47% | Total Cell Count [6]: 172 and 144
